Results pooled from the literature.
Protocols differ between the studies behind these lines.
GHSR: Growth hormone secretagogue receptor type 1 (GHSR, Homo sapiens, UniProt Q92847)
USP51: Ubiquitin carboxyl-terminal hydrolase 51 (USP51, Homo sapiens, UniProt Q70EK9)
CASP3: Caspase-3 (CASP3, Homo sapiens, UniProt P42574)

c1ccc(C(NCCNC(c2ccccc2)c2ccccc2)c2ccccc2)cc1 gave an inhibition of 86% (GHSR; cell-free assay; 10 µM).
C#Cc1n[nH]c2c(-c3cn([C@@H](C)c4ccccc4)c(=O)[nH]c3=O)cc(F)cc12 has an inhibition of -1.6% (DNA-dependent protein kinase catalytic subunit (PRKDC, Homo sapiens, UniProt P78527); enzyme activity, inhibitor; 0.1 µM).
For O=c1cccc2n1C[C@@H]1CNC[C@H]2C1, the inhibition was 0% (USP51; enzyme activity, inhibitor; 5 µM).
O=C(Nc1cccnn1)N1CCN([C@@H]2CCOc3cc(C(F)(F)F)ccc32)CC1 has an inhibition of -7% (Angiotensin-converting enzyme (ACE, Homo sapiens, UniProt P12821); enzyme activity, inhibitor; 20 µM).
For C[C@H](C(=O)N[C@H]1COc2ccccc2[C@@H]1S(C)(=O)=O)c1ccc(F)cc1, the inhibition was -1% (GHSR; cell-free assay; 10 µM).
The inhibition of N=C(N)c1ccc2cc(OC(=O)c3ccc(N=C(N)N)cc3)ccc2c1 is reported as 0% (CASP3; enzyme activity, inhibitor; 10 µM).
For COc1cccc2c1cc([N+](=O)[O-])c1c(C(=O)O)cc3c(c12)OCO3, the inhibition was 36% (USP51; enzyme activity, inhibitor; 5 µM).
C#Cc1n[nH]c2c(-c3cn([C@@H](C)c4ccccn4)c(=O)[nH]c3=O)cc(F)cc12 has an inhibition of 4.6% (AP2-associated protein kinase 1 (AAK1, Homo sapiens, UniProt Q2M2I8); enzyme activity, inhibitor; 0.1 µM).
With Cn1cc(-c2cc(F)cc(N3CCn4c(cc5c4CCCC5)C3=O)c2CO)cc(Nc2ccc(N3CCN(C4COC4)CC3)cn2)c1=O the inhibition was 15% (Calcium/calmodulin-dependent protein kinase type IV (CAMK4, Homo sapiens, UniProt Q16566); enzyme activity, inhibitor; 0.1 µM).
CC(=O)N[C@@H](CC(=O)O)C(=O)N[C@@H](CC(N)=O)C(=O)N[C@@H](CC(C)C)C(=O)N[C@H](C=O)CC(=O)O has an inhibition of 25% (CASP3; enzyme activity, inhibitor; 10 nM).
COC1=CC(=O)O[C@@H](/C=C/c2ccccc2)C1 has an inhibition of 40% (USP51; enzyme activity, inhibitor; 5 µM).
Cc1ncc(C)n2nc(/C=C/c3nc(N4CCCC4)cc(N4CCOCC4)n3)nc12 has an inhibition of 3% (Peroxisome proliferator-activated receptor gamma (PPARG, Homo sapiens, UniProt P37231); ligand displacement; 10 µM).
C[C@@H]1CC[C@H]2[C@@H](C)C(=O)O[C@@H]3O[C@@]4(C)CC[C@@H]1[C@]32OO4 gave an inhibition of 17% (USP51; enzyme activity, inhibitor; 5 µM).
With CCOC(=O)c1ccc(OC(=O)CCCCCNC(=N)N)cc1 the inhibition was 2% (CASP3; enzyme activity, inhibitor; 10 µM).
The inhibition of CC(C)[C@]12O[C@H]1[C@@H]1O[C@]13[C@]1(O[C@H]1C[C@H]1C4=C(CC[C@@]13C)C(=O)OC4)[C@@H]2O is reported as 0% (USP51; enzyme activity, inhibitor; 5 µM).
With O=C(O[C@@H]1Cc2c(O)cc(O)cc2O[C@@H]1c1cc(O)c(O)c(O)c1-c1c([C@H]2Oc3cc(O)cc(O)c3C[C@H]2OC(=O)c2cc(O)c(O)c(O)c2)cc(O)c(O)c1O)c1cc(O)c(O)c(O)c1 the inhibition was 25% (Tyrosine-protein phosphatase non-receptor type 22 (PTPN22, Homo sapiens, UniProt Q9Y2R2); enzyme activity, inhibitor, fluorescence; 10 µM).
